Data taken from ChEMBL document CHEMBL1132954, “Synthesis and structure-activity relationships of chiral allosteric modifiers of hemoglobin” (2000).
“And” between values parts separate entries of the source, which are not always exact repeats. Equal entries are not always repeated.

Legend:
[1] = biological target: T1, Hemoglobin HbA (Homo sapiens) (UniProt P69905+P68871); assay: Oxygen pressure at which hemoglobin is 50% saturated with oxygen in the presence of the effector.; type: functional
Procedure, shortened: (§1)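 Purified stripped human adult Hb in 50 mM bis-Tris, 100 mM NaCl, pH 7.2, at 60-70 µM heme, with effector at 0.5 mM. Catalase and EDTA were added, and the sample was saturated with carbogen. The curve was recorded on a Hemox analyzer as O₂ pressure was lowered over 45-60 min, with saturation read at 577/586.2 nm. P50 came from linear regression of 40-60% saturation points. Single runs, each with its own no-effector control.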

[2] = Hill coefficient at 50% saturation in the presence of effector
[3] = biological target: T1, Hemoglobin HbA (Homo sapiens); assay: Ratio of P50e to P50c (P50 control value with no effector present, 5 mmHg); type: functional; procedure, shortened: as §1
[4] = The difference between P50e and P50c tested.; type: functional
Procedure, shortened: (§2)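 Heparinized whole blood from healthy volunteers, kept on ice, was given the effector sodium salt from a 200 mM DMSO stock to 5.0 mM final. It was tonometered about 10-12 min at 37 °C and equilibrated at 20%, 40% and 60% O₂. pH, pCO₂, pO₂ and sO₂ were read by blood gas analyzer and co-oximeter, at least in duplicate. ΔP50 = P50e − P50c.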

Homo sapiens [5] = organism: Homo sapiens; assay: (§3) P50e is the value in the presence of the effector in whole blood in experiment 2 (in vitro); type: functional; procedure, shortened: as §2
Homo sapiens [6] = organism: Homo sapiens; assay: (§4) P50e is the value in the presence of the effector in whole blood in experiment 1 (in vitro); type: functional; procedure, shortened: as §2
Homo sapiens [7] = organism: Homo sapiens; assay: (§5) P50C is the control value in whole blood in experiment.; type: functional; procedure, shortened: as §2
[8] = as §3; type: functional, Homo sapiens; procedure, shortened: as §2
[9] = as §4; type: functional, Homo sapiens; procedure, shortened: as §2
[10] = as §5; type: functional, Homo sapiens; procedure, shortened: as §2
[11] = P50e is the value in the presence of the effector in whole blood in experiment 3 (in vitro); type: functional, Homo sapiens; procedure, shortened: as §2

T1 sequence (P68871 2-147 partner limits assumed): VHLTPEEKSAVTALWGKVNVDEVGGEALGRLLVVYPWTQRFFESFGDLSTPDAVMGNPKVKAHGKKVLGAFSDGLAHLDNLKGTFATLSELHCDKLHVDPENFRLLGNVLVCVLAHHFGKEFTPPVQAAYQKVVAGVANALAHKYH
T1 sequence (P69905 2-142 limits assumed): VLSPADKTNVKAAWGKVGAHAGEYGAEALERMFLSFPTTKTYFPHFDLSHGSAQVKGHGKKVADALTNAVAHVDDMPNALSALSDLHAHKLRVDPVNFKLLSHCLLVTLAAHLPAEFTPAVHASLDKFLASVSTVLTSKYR

Compound | P50e [1] [mmHg] | Hill coefficient (n50) [2] | P50e/P50c [3] | further results
CCC(C)(Oc1ccc(CC(=O)Nc2ccc3c(c2)CCC3)cc1)C(=O)O (centres undefined) | 10.6 | 2.3 | 2.1 | –
Cc1cc(C)cc(NC(=O)Cc2ccc(OC3(C(=O)O)CCOCC3)cc2)c1 | 7.6 | 2.4 | 1.5 | –
Cc1cc(C)cc(NC(=O)Cc2ccc(OC3(C(=O)O)CCCC(C)C3)cc2)c1 (centres undefined) | 10.3 | 2.5 | 2.1 | –
Cc1cc(C)cc(NC(=O)Cc2ccc(OC3(C(=O)O)CCCC3)cc2)c1 | 25.7 | 2.4 and 1.66 | 5.1 | ΔP50 (P50e minus P50c) [4]: 42.3 mmHg; P50e (Homo sapiens [5]): 67.7 mmHg; P50e (Homo sapiens [6]): 74.7 mmHg; P50C (Homo sapiens [7]): 28.9 mmHg
Cc1cc(C)cc(NC(=O)Cc2ccc(OC(C)C(=O)O)cc2)c1 (single isomer, unassigned; (-)) [listing 1 of 2 here] | – | – | – | P50e (Homo sapiens [5]): 40.5 mmHg; P50e (Homo sapiens [6]): 39.7 mmHg; P50c (Homo sapiens [7]): 27.8 mmHg
CC1CCC(Oc2ccc(CC(=O)Nc3ccc4c(c3)CCC4)cc2)(C(=O)O)C1 (centres undefined) | 12.7 | 2.6 | 2.5 | –
CCC(C)(Oc1ccc(CC(=O)Nc2cc(C)cc(C)c2)cc1)C(=O)O (single isomer, unassigned; (+)) | 17.4 | 2.4 | 3.5 | –
CCCC(C)(Oc1ccc(CC(=O)Nc2cc(C)cc(C)c2)cc1)C(=O)O (centres undefined) | 11.7 | 2.7 | 2.3 | –
CCC(C)(Oc1ccc(CC(=O)Nc2cc(C)cc(C)c2)cc1)C(=O)O (stereo in doubt; (-)-10) | 10.5 | 2.3 | 2.1 | –
Cc1cc(C)cc(NC(=O)Cc2ccc(OC(C)C(=O)O)cc2)c1 (single isomer, unassigned; (+)) [listing 1 of 2 here] | – | – | – | P50e (Homo sapiens [5]): 48.7 mmHg; P50e (Homo sapiens [6]): 47.4 mmHg; P50c (Homo sapiens [7]): 27.3 mmHg
Cc1cc(C)cc(NC(=O)Cc2ccc(OC3(C(=O)O)CCOC3C)cc2)c1 (centres undefined) | 7.6 | 2.4 | 1.5 | –
Cc1cc(C)cc(NC(=O)Cc2ccc(OC3(C(=O)O)CCC(C)C3)cc2)c1 (centres undefined) | 12.9 | 2.5 | 2.6 | –
Cc1cc(C)cc(NC(=O)Cc2ccc(O[C@]3(C(=O)O)CCC[C@H]3C)cc2)c1 | 30.7 | 2.4 and 1.6 | 6.1 | ΔP50 (P50e minus P50c) [4]: 47.6 mmHg; P50e (Homo sapiens [5]): 72.5 mmHg; P50e (Homo sapiens [6]): 78.5 mmHg; P50c (Homo sapiens [7]): 27.9 mmHg
CCC(Oc1ccc(CC(=O)Nc2ccc3c(c2)CCC3)cc1)C(=O)O (centres undefined) | 9.1 | 2.6 | 1.8 | –
CC1CCCC1(Oc1ccc(CC(=O)Nc2ccc3c(c2)CCC3)cc1)C(=O)O (centres undefined) | 13.8 | 2.6 | 2.8 | –
Cc1cc(C)cc(NC(=O)Cc2ccc(O[C@]3(C(=O)O)CCO[C@H]3C)cc2)c1 | 9.3 | 2.6 | 1.9 | –
CC(C)(Oc1ccc(CC(=O)Nc2ccc3c(c2)CCC3)cc1)C(=O)O | 15.3 | 2.6 | 3 | –
Cc1cc(C)cc(NC(=O)Cc2ccc(O[C@@]3(C(=O)O)CCC[C@@H]3C)cc2)c1 | 19.9 | 2.6 and 1.8 | 4 | P50e [8]: 46.8 mmHg; ΔP50 (P50e minus P50c) [4]: 20.6 mmHg; P50e [9]: 49.7 mmHg; P50c [10]: 25.7 mmHg; P50e [11]: 42.4 mmHg
COCC(C)(Oc1ccc(CC(=O)Nc2cc(C)cc(C)c2)cc1)C(=O)O (centres undefined) | 8.4 | 2.4 | 1.7 | –
Cc1cc(C)cc(NC(=O)Cc2ccc(OC3(C(=O)O)CCCC3C)cc2)c1 (racemic) | 21.6 | 2.3 and 1.6 | 4.3 | ΔP50 (P50e minus P50c) [4]: 40.1 mmHg; P50e (Homo sapiens [5]): 67.2 mmHg; P50e (Homo sapiens [6]): 66 mmHg; P50c (Homo sapiens [7]): 26.5 mmHg
Cc1cc(C)cc(NC(=O)Cc2ccc(OC(C)C(=O)O)cc2)c1 (racemic) [listing 2 of 2 here] | – | – | – | P50e (Homo sapiens [5]): 43.5 mmHg; P50e (Homo sapiens [6]): 47.2 mmHg; P50c (Homo sapiens [7]): 27.2 mmHg
Cc1cc(C)cc(NC(=O)Cc2ccc(O[C@@]3(C(=O)O)CCO[C@@H]3C)cc2)c1 | 7.7 | 2.8 | 1.5 | –

Further lines, with some results ahead:

P50e [1] [mmHg] | Hill coefficient (n50) [2] | P50e/P50c [3] | Compound | further results
18 | 2.7 | 3.6 | CCC(Oc1ccc(CC(=O)Nc2cc(C)cc(C)c2)cc1)C(=O)O (single isomer, unassigned; (+)) | –
23.4 | 2.3 and 1.47 | 4.7 | Cc1cc(C)cc(NC(=O)Cc2ccc(OC(C)(C)C(=O)O)cc2)c1 [EFAPROXIRAL] | ΔP50 (P50e minus P50c) [4]: 45.2 mmHg; P50e (Homo sapiens [5]): 73.4 mmHg; P50e (Homo sapiens [6]): 76.5 mmHg; P50c (Homo sapiens [7]): 29.8 mmHg
6.6 | 2.5 and 2.2 | 1.3 | Cc1cc(C)cc(NC(=O)Cc2ccc(OC(C)C(=O)O)cc2)c1 (single isomer, unassigned; (-)) [listing 2 of 2 here] | ΔP50 (P50e minus P50c) [4]: 12.3 mmHg
13.1 | 2.6 | 2.6 | CCC(Oc1ccc(CC(=O)Nc2cc(C)cc(Cl)c2)cc1)C(=O)O (centres undefined) | –
16.6 | 2.5 | 3.3 | CCC(C)(Oc1ccc(CC(=O)Nc2cc(C)cc(Cl)c2)cc1)C(=O)O (centres undefined) | –
14 | 2.4 | 2.8 | Cc1cc(Cl)cc(NC(=O)Cc2ccc(OC3(C(=O)O)CCC(C)C3)cc2)c1 (centres undefined) | –
16.1 | 2.5 | 3.2 | CCCC(Oc1ccc(CC(=O)Nc2cc(C)cc(C)c2)cc1)C(=O)O (centres undefined) | –
9.3 | 2.6 and 2 | 1.9 | Cc1cc(C)cc(NC(=O)Cc2ccc(OC(C)C(=O)O)cc2)c1 (racemic) [listing 1 of 2 here] | ΔP50 (P50e minus P50c) [4]: 18.2 mmHg
21 | 2.4 | 4.4 | Cc1cc(Cl)cc(NC(=O)Cc2ccc(OC(C)(C)C(=O)O)cc2)c1 | –
9.8 | 2.6 and 1.9 | 2 | Cc1cc(C)cc(NC(=O)Cc2ccc(OC(C)C(=O)O)cc2)c1 (single isomer, unassigned; (+)) [listing 2 of 2 here] | ΔP50 (P50e minus P50c) [4]: 20.7 mmHg
5.9 | 2.5 | 1.2 | Cc1cc(C)cc(NC(=O)Cc2ccc(OC(F)C(=O)O)cc2)c1 (centres undefined) | –
13.3 | 2.4 | 2.7 | CCC(C)(Oc1ccc(CC(=O)Nc2cc(C)cc(C)c2)cc1)C(=O)O (stereo in doubt; 10) | –
9.8 | 2.8 | 2 | CCC(Oc1ccc(CC(=O)Nc2cc(C)cc(C)c2)cc1)C(=O)O (single isomer, unassigned; (-)) | –
17 | 2.5 | 3.4 | CCCCC(Oc1ccc(CC(=O)Nc2cc(C)cc(C)c2)cc1)C(=O)O (centres undefined) | –
21.9 | 2.4 | 4.4 | Cc1cc(Cl)cc(NC(=O)Cc2ccc(OC3(C(=O)O)CCCC3C)cc2)c1 (centres undefined) | –
13 | 2.7 | 2.6 | CCC(Oc1ccc(CC(=O)Nc2cc(C)cc(C)c2)cc1)C(=O)O (stereo in doubt; 32) | –
6.3 | 2.7 | 1.3 | CC(Oc1ccc(CC(=O)Nc2ccc3c(c2)CCC3)cc1)C(=O)O (centres undefined) | –
9.4 | 2.6 | 1.9 | Cc1cc(Cl)cc(NC(=O)Cc2ccc(OC(C)C(=O)O)cc2)c1 (centres undefined) | –
